Data reported in publication PMC3582828 (European journal of medicinal chemistry, 2012).
pIC50: −log10 of the molar value.

Legend:
PDE1 = experiment: PDE enzyme assay; assay type: biochemical; conditions: for pIC50: read-out: PDE1 IC50, Data obtained by BPS Bioscience; for PDEX/PDE5 (PDE1): selectivity ratio IC50 PDE1 / IC50 PDE5
Summary of the method: (§1)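 Each PDE was incubated at room temperature for 60 min in PDE assay buffer with 100 nM FAM-cGMP or FAM-cAMP substrate, 0.125 ng enzyme and test compound. A 1:100 binding-agent solution was then added for 60 min at room temperature.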

PDE11 = PDE11 (Homo sapiens, UniProt Q9HCR9); experiment: PDE enzyme assay; assay type: biochemical; conditions: selectivity ratio IC50 PDE11 / IC50 PDE5
Chain of PDE11 (Q9HCR9 whole entry): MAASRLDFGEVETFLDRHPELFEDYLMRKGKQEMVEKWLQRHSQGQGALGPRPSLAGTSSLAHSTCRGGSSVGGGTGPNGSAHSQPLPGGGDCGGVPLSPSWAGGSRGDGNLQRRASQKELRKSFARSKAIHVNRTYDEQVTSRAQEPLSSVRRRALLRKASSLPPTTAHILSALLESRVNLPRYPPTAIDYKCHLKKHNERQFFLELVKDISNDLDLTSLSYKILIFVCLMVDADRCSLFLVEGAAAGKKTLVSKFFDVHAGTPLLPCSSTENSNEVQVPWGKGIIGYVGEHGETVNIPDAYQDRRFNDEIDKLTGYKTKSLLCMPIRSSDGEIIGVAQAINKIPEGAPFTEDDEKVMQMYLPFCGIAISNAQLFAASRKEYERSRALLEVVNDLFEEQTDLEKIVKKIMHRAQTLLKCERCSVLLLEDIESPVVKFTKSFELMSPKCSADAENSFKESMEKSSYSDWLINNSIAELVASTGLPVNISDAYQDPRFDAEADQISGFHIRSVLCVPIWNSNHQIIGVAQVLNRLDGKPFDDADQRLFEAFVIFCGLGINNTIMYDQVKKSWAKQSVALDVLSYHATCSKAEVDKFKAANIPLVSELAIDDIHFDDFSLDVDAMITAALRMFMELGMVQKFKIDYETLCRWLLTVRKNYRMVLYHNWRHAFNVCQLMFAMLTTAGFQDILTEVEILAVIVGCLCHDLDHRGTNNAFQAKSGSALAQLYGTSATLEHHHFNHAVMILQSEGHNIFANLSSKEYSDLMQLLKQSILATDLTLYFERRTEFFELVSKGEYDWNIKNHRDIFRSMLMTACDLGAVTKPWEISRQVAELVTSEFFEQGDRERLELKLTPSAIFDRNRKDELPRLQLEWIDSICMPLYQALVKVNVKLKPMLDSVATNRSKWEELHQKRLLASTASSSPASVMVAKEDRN

PDE7 = experiment: PDE enzyme assay; assay type: biochemical; conditions: for pIC50: read-out: PDE7 IC50, Data obtained by BPS Bioscience; for PDEX/PDE5 (PDE7): selectivity ratio IC50 PDE7 / IC50 PDE5
Summary of the method: as §1

PDE3 = experiment: PDE enzyme assay; assay type: biochemical; conditions: for pIC50: read-out: PDE3 IC50, Data obtained by BPS Bioscience; for PDEX/PDE5 (PDE3): selectivity ratio IC50 PDE3 / IC50 PDE5
Summary of the method: as §1

PDE8 = experiment: PDE enzyme assay; assay type: biochemical; conditions: selectivity ratio IC50 PDE8 / IC50 PDE5
PDE2 = PDE2 (Homo sapiens, UniProt O00408); experiment: PDE enzyme assay; assay type: biochemical; conditions: selectivity ratio IC50 PDE2 / IC50 PDE5
Chain of PDE2 (O00408 whole entry): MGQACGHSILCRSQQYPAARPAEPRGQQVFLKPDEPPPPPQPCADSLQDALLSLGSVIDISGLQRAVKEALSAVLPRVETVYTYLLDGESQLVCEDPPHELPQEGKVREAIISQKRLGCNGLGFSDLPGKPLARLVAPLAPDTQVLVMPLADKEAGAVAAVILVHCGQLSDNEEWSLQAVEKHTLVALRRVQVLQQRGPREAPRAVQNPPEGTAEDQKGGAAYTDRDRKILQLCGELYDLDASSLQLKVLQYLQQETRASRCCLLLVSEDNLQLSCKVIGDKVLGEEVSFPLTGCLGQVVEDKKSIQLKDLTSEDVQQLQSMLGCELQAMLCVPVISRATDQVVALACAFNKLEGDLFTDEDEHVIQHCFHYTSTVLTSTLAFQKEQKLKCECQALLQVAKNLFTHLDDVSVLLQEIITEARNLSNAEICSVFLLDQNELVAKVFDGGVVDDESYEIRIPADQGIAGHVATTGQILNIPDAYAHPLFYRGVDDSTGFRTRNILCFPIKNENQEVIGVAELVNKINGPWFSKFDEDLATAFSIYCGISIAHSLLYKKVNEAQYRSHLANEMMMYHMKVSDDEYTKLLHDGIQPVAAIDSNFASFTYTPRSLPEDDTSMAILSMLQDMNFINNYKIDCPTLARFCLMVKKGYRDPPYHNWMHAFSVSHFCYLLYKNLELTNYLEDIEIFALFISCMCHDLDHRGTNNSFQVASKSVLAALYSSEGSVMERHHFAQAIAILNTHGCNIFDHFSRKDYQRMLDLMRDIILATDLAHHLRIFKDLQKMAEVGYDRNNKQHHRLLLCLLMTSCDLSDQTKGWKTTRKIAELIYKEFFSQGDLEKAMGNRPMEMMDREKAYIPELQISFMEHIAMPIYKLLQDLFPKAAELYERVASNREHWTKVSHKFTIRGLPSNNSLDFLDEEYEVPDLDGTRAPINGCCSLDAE

PDE4 = experiment: PDE enzyme assay; assay type: biochemical; conditions: for pIC50: read-out: PDE4 IC50, Data obtained by BPS Bioscience; for PDEX/PDE5 (PDE4): selectivity ratio IC50 PDE4 / IC50 PDE5
Summary of the method: as §1

PDE9 = PDE9 (Homo sapiens, UniProt O76083); experiment: PDE enzyme assay; assay type: biochemical; conditions: selectivity ratio IC50 PDE9 / IC50 PDE5
Chain of PDE9 (O76083 whole entry): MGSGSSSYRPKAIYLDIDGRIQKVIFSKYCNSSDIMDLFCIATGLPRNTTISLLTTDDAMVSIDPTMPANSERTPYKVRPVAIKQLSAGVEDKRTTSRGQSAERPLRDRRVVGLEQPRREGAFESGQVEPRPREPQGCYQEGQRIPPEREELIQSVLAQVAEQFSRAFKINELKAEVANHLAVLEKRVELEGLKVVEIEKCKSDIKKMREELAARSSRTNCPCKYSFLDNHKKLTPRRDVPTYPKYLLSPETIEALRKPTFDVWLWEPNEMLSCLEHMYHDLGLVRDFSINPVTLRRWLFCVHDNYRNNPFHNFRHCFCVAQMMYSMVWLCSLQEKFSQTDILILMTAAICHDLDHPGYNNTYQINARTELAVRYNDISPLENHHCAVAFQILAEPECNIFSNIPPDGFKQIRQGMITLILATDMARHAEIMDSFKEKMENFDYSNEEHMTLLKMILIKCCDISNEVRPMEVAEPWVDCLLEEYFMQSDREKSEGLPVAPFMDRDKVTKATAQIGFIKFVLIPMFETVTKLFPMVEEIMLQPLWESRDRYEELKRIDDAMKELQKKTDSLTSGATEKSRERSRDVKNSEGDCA

PDE5 = PDE5 (Homo sapiens, UniProt O76074); experiment: PDE enzyme assay; assay type: biochemical; conditions: ratio IC50 PDE5 / IC50 PDE5
PDE10 = PDE10 (Homo sapiens, UniProt Q9Y233); experiment: PDE enzyme assay; assay type: biochemical; conditions: selectivity ratio IC50 PDE10 / IC50 PDE5
Chain of PDE10 (Q9Y233 whole entry): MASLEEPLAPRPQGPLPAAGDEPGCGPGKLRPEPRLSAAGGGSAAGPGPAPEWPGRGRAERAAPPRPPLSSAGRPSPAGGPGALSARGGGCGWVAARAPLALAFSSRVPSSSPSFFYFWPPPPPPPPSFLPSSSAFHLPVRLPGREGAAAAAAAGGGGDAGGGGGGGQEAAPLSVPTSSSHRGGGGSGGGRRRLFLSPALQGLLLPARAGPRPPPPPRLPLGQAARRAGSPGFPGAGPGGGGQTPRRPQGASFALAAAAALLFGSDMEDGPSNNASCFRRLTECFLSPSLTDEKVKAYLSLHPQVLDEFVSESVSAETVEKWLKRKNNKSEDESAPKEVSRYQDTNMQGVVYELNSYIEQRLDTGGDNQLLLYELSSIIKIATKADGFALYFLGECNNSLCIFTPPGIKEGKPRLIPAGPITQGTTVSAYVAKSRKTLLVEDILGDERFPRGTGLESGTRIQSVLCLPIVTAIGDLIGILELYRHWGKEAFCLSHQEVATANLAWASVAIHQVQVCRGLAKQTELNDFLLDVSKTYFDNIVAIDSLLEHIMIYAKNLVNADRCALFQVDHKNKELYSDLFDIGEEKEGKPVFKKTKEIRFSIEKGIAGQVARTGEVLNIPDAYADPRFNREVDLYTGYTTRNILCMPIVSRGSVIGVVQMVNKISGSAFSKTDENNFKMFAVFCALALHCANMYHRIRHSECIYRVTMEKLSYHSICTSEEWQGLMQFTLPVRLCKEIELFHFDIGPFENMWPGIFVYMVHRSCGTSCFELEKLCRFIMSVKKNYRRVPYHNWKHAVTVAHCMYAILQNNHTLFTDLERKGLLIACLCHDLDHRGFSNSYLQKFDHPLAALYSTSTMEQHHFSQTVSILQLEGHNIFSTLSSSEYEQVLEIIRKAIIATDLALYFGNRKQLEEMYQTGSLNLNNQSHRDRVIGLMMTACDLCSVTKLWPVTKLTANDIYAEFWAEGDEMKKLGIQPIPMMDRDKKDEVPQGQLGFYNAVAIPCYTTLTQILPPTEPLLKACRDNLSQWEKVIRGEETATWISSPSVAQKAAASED

APP/PS1 mice = experiment: 2-day radial arm water maze; assay type: in vivo, APP/PS1 mouse; conditions: 3 mg/kg, i.p., for 3 weeks; 3–4 month old APP/PS1 mice; vehicle ~3 errors
[1] = test system: LTP in slices from APP/PS1 mice; experiment: LTP in hippocampal slices from APP/PS1 mice; parameters: species or system APP/PS1 mouse; conditions: 50 nM through bath solution for 10 min prior to θ-burst
[2] = Pharmacokinetics in mouse brain tissue and plasma; assay type: in vivo, male BALB/c mice
Summary of the method: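 Test compound was dosed at 50 mg/kg p.o. in 0.05% aqueous methylcellulose. Plasma (retro-orbital blood, heparin) and brain were taken at 0, 0.25, 0.5, 1, 2 and 4 h, with 3 mice per time point. Brain was rinsed in cold saline and homogenised in methanol. LC/MS/MS used an internal standard and 1/x2-weighted linear regression. Penetration was expressed as brain/plasma Cmax and AUC ratios.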

| Compound | pIC50 (PDE1) | PDEX/PDE5 (PDE1) (PDE1) | PDEX/PDE5 (PDE11) (PDE11) | pIC50 (PDE7) | PDEX/PDE5 (PDE7) (PDE7) | pIC50 (PDE3) | PDEX/PDE5 (PDE3) (PDE3) | PDEX/PDE5 (PDE8) (PDE8) | PDEX/PDE5 (PDE2) (PDE2) | pIC50 (PDE4) | PDEX/PDE5 (PDE4) (PDE4) | PDEX/PDE5 (PDE9) (PDE9) | PDEX/PDE5 (PDE5) (PDE5) | PDEX/PDE5 (PDE10) (PDE10) | Errors in the 2-day RAWM test (APP/PS1 mice) | Effect on LTP in WT slices [1] | Blood brain barrier penetration [2] |
| --- | --- | --- | --- | --- | --- | --- | --- | --- | --- | --- | --- | --- | --- | --- | --- | --- | --- |
| COc1ccc(CNc2c(CO)cnc3c(N(C)C)cc(C#N)cc23)cc1Cl [7b, 4-[(3-chloro-4-methoxybenzyl)amino]-8-(N,N-dimethylamino)-3-(hydroxymethyl) quinoline-6-carbonitrile] | < 5.00 | >10^4 | >10^4 | < 5.00 | >10^4 | < 5.00 | >10^4 | >10^4 | >10^4 | < 5.00 | >10^4 | >10^4 | 1 | >10^4 |  |  |  |
| COc1ccc(CNc2c(CO)cnc3c(C4CC4)cc(C#N)cc23)cc1Cl [7a, 4-[(3-chloro-4-methoxybenzyl)amino]-8-cyclopropyl-3-(hydroxymethyl) quinoline-6-carbonitrile] | < 5.00 | >10^4 | >10^4 | < 5.00 | >10^4 | < 5.00 | >10^4 | >10^4 | >10^4 | < 5.00 | >10^4 | >10^4 | 1 | >10^4 | less than 2 errors | no effect | readily crosses the blood brain barrier |
